Reference: PubChem BioAssay AID624070 (Broad Institute, 2012)
Records with an inconclusive call do not appear. Calls of active or inactive are those of the source.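 The calls were made as follows: active = fitted curve crosses -35% change at a dose up to twice the top valid dose; inconclusive = flat fit showing 30 to 70% drop, or poor fit; inactive = the rest, including rises or flat curves.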

Assay: iron-limited Pseudomonas aeruginosa growth inhibition – whole organism, absorbance 405 nm, EDDHA, dry powder, set 5, dose response (AID 624070)
Conditions: P. aeruginosa ATCC 15692 + EDDHA, A405, 24-30 h; series mostly up to 120 µM
Procedure, shortened: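 Assay system: P. aeruginosa ATCC 15692 cells | Quantity: Final OD600 0.0000005 bacteria | Medium: Succinate M9 minimal growth medium, pH 7.0 | Probe or stimulus: Iron chelator EDDHA at 2 µM final | Schedule: Bacterial growth with compound for 24–30 h at 37 °C | Technique: 405 nm absorbance, pyoverdine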

outcome, inactive:
CCCCC(C#N)c1ccccn1 (stereo not drawn)
CCCCC(C#N)c1ccc(F)cn1 (stereo not drawn)
N#CC(c1ccc(Cl)cc1)c1ccccn1 (stereo not drawn)
CCCCC(C#N)c1ccc(F)cc1 (stereo not drawn)
COCCC(C#N)c1ccc(Cl)cc1 (stereo not drawn)
CCCCC(C#N)c1ccc(Cl)cc1 (stereo not drawn)
N#CC(c1ccc(C(F)(F)F)c(Cl)n1)c1ccccc1OC(F)(F)F (stereo not drawn)
Clc1ccc(C(c2cccc(Cl)n2)c2nn[nH]n2)cc1 (stereo not drawn)
COCCOCCC(C#N)c1ccc(Cl)cc1 (stereo not drawn)
N#CC(c1ccc(F)cc1)c1cccc(Cl)n1 (stereo not drawn)
COCCOCCC(C#N)c1ccc(F)cc1 (stereo not drawn)
N#CC(c1ccc(Cl)cc1)N1CCCC1 (stereo not drawn)
CN(C)CCCC(C#N)c1ccc(Cl)cc1 (stereo not drawn)
N#CC1c2ccc(Cl)cc2CCc2cccnc21 (stereo not drawn)
COCCNC(C#N)c1ccc(Cl)cc1 (stereo not drawn)
COCCC(C#N)c1ccc(F)cc1 (stereo not drawn)
N#Cc1cccc(C(C#N)c2ccc(F)cc2)n1 (stereo not drawn)
CCCCC(C#N)c1ccc(Cl)cn1 (stereo not drawn)
